The subject of one test is DU-145. The test can be described thus: Growth inhibition of human DU145 cells after 96 hrs by trypan blue exclusion assay. It is filed as functional. Conditions: DU-145, 96 h.
Another test has as its system K562. The test can be described thus: Growth inhibition of human K562 cells expressing p210Bcr/Abl after 96 hrs by trypan blue exclusion assay. It counts as functional, cell-based. As to conditions: K562, 96 h. In outline:
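K562 cells were kept in RPMI with 10% FBS and penicillin–streptomycin at 37 °C under 5% CO2. Cells were seeded at 1 × 10^5 cells/mL with a range of compound concentrations, using DMSO as the negative control. After 96 h, viability was counted by Trypan blue exclusion and expressed as percent of DMSO control to derive GI50.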

Usually GI50 stands for the concentration giving 50% growth inhibition. Read a high GI50 as less potent growth inhibition.

In the case of `O=C(/C(=C\c1ccc(Oc2ccccc2)cc1)Sc1ccc(Br)cc1)c1ccc(Br)cc1`, the GI50 in the test on DU-145 and with K562 was 50 µM in each case.

Turning to `O=C(C(=Cc1ccc(O)c([N+](=O)[O-])c1)SCc1ccc(Br)cc1)c1ccc([N+](=O)[O-])c(Cl)c1`, the GI50 in the test on DU-145 and in the test on K562 was 1 µM each time.

Regarding `COc1cc(/C=C(/Sc2ccc(Br)cc2)C(=O)c2ccc(Br)cc2)ccc1O`, the GI50 in the test with DU-145 and in the test with K562 was 1 µM each time.

For the compound `Cc1cc(C)cc(/C=C(\C(=O)c2ccc(Cl)cc2)S(=O)(=O)Cc2ccc(Cl)cc2)c1`, the 50% growth inhibitory concentration (GI50) with DU-145 and with K562 was 1 µM each time.

As for `O=C(/C(=C\c1ccc(Br)cc1)S(=O)(=O)Cc1ccc(F)cc1)c1ccc(Br)cc1`, the results for the GI50 in the test with DU-145 and in the test on K562 were 25 µM and 10 µM, respectively.

On to `O=C(/C(=C\c1ccc(O)c([N+](=O)[O-])c1)S(=O)(=O)Cc1ccccc1Cl)c1ccc(Cl)cc1`, for which the GI50 with DU-145 and in the test on K562 was 10 µM in each case.

On to `O=C(/C(=C\c1ccc(O)cc1O)SCc1ccc(Cl)cc1)c1ccc(Cl)cc1`, for which the GI50 in the test on DU-145 and with K562 was 50 µM throughout.

As to `CN(C)c1ccc(/C=C(/SCc2ccc(F)cc2)C(=O)c2ccc(C(=O)O)cc2)cc1`, the GI50 in the test with DU-145 and in the test with K562 was 10 µM throughout.

Regarding `Cc1ccc(S(=O)(=O)/C(=C/c2ccc(Br)cc2)C(=O)c2ccc(Br)cc2)cc1`, the GI50 was 10 µM with DU-145 and 4 µM with K562.

For the compound `COc1ccc(S/C(=C/c2ccc(C)s2)C(=O)c2ccc(Cl)cc2)cc1`, the concentration for 50% growth inhibition (GI50) with DU-145 and with K562 was 50 µM each time.

With `Cc1ccsc1/C=C(\C(=O)c1ccc(Cl)cc1)S(=O)(=O)Cc1ccc(F)cc1`, the concentration for 50% growth inhibition (GI50) is 10 µM in the test with DU-145 and 1 µM in the test with K562.

In the case of `COc1ccc(C(=O)/C(=C\c2c(OC)cc(OC)cc2OC)Sc2ccc(F)cc2)cc1`, the GI50 with DU-145 and in the test on K562 was 50 µM in each case.

For `O=C(/C(=C\c1ccc(Br)cc1)S(=O)(=O)Cc1ccc(F)cc1)c1ccc(Cl)cc1`, the GI50 in the test on DU-145 was > 100 µM; in the test with K562, 50 µM.

With `Cc1ccc(S(=O)(=O)/C(=C/c2sccc2C)C(=O)c2ccc(Br)cc2)cc1`, the GI50 with DU-145 and in the test on K562 was 25 µM in each case.

As for `Cc1ccc(S/C(=C/c2ccc(N(C)C)cc2)C(=O)c2ccc(Br)cc2)cc1`, the GI50 with DU-145 was > 100 µM; in the test with K562 it was 50 µM.

As to `O=C(/C(=C\c1ccc(O)c([N+](=O)[O-])c1)Sc1ccccc1Br)c1ccc(Cl)cc1`, the GI50 came out at 25 µM with DU-145 and 10 µM with K562.

As for `Cc1ccc(S/C(=C/c2cc(C)cc(C)c2)C(=O)c2ccc(Cl)cc2)cc1`, the GI50 in the test with DU-145 was found to be 50 µM; with K562 it was 25 µM.

Turning to `O=C(/C(=C\c1c[nH]c2ccccc12)Sc1ccc(Br)cc1)c1ccc(Br)cc1`, the GI50 with DU-145 and in the test with K562 was 1 µM each time.

In the case of `O=C(/C(=C\c1ccc(Cl)c([N+](=O)[O-])c1)S(=O)(=O)c1ccc(Br)cc1)c1ccc(Br)cc1`, the figures for the GI50 in the test on DU-145 and in the test on K562 were 10 µM and 1 µM, respectively.

`COc1cc(OC)c(/C=C(/SCc2ccc(Cl)c(Cl)c2)C(=O)c2ccc(Cl)cc2)c(OC)c1`: the GI50 in the test on DU-145 and with K562 was 10 µM in each case.

For `Cc1ccc(C)c(/C=C(\C(=O)c2ccc(Cl)cc2)S(=O)(=O)Cc2ccc(Cl)cc2)c1`, the GI50 with DU-145 and in the test on K562 was 10 µM each time.

With `Cc1ccc(CS/C(=C/c2c[nH]c3ccc(Cl)cc23)C(=O)c2ccc(Cl)cc2)cc1`, the GI50 with DU-145 and with K562 was 1 µM in each case.

As to `Cc1ccc(S/C(=C/c2ccc(Oc3ccccc3)cc2)C(=O)c2ccc(Br)cc2)cc1`, the GI50 in the test on DU-145 was 1 µM; with K562 it was > 100 µM.

For the compound `COc1ccc(/C=C(\C(=O)c2ccc(Cl)cc2)S(=O)(=O)c2ccc(C)cc2)cc1O`, the GI50 in the test on DU-145 and in the test on K562 was 1 µM each time.

Consider `COc1cc(/C=C(/Sc2ccc(Br)cc2)C(=O)c2ccc(Br)cc2)ccc1F`, for which the figures for the GI50 in the test with DU-145 and in the test with K562 were 10 µM and 1 µM, respectively.

Turning to `O=C(/C(=C\c1ccc([N+](=O)[O-])c(O)c1)SCc1ccc(Br)cc1)c1ccc(C(F)(F)F)cc1`, the GI50 with DU-145 and in the test with K562 was 1 µM in each case.

Turning to `O=C(C(=Cc1ccc(Br)cc1)S(=O)(=O)Cc1ccccc1Cl)c1ccc(Cl)cc1`, the GI50 with DU-145 and with K562 was 1 µM each time.

Consider `CCOc1cc(/C=C(\SCc2ccc(Cl)cc2Cl)C(=O)c2ccc(Cl)cc2)ccc1O`, for which the values for the GI50 with DU-145 and in the test on K562 were 10 µM and 1 µM, respectively.

On to `Cc1ccc(/C=C(/SCc2ccc(F)cc2)C(=O)c2ccc(Cl)cc2)s1`, for which the GI50 with DU-145 and in the test on K562 was > 100 µM in each case.

Turning to `Cc1ccc(CS/C(=C/c2ccc(F)c(C)c2)C(=O)c2ccc(Cl)cc2)cc1`, the GI50 with DU-145 amounted to 25 µM; with K562 it was 10 µM.

On to `O=C(/C(=C\c1ccc([N+](=O)[O-])c(O)c1)SCc1ccc(Br)cc1)c1ccc(Br)cc1`, for which the GI50 in the test with DU-145 was 10 µM; in the test on K562, 1 µM.

`Cc1ccc(/C=C(/Sc2ccc(F)cc2)C(=O)c2ccc(Cl)cc2)s1`: the GI50 with DU-145 and in the test with K562 was 25 µM throughout.

For the compound `COc1ccc(C(=O)/C(=C\c2ccc(OC)c(O)c2)Sc2ccc(F)cc2)cc1`, the GI50 in the test with DU-145 and in the test with K562 was 1 µM throughout.

For `CN(C)c1ccc(/C=C(/SCc2ccc(F)cc2)C(=O)c2ccc(Br)cc2)cc1`, the concentration for 50% growth inhibition (GI50) stood at 50 µM in the test on DU-145 and 1 µM in the test on K562.

For the compound `O=C(/C(=C\c1ccc(O)c([N+](=O)[O-])c1)Sc1c(F)c(F)c(F)c(F)c1F)c1ccc(Br)cc1`, the GI50 in the test with DU-145 and in the test with K562 was 10 µM throughout.

With `O=C(/C(=C\c1ccc(OCc2ccccc2)cc1)SCc1ccc(Cl)cc1Cl)c1ccc(Cl)cc1`, the GI50 in the test with DU-145 and with K562 was 1 µM throughout.

Take `CSc1ccc(/C=C(\C(=O)c2ccc(Br)cc2)S(=O)(=O)c2ccc(C)cc2)cc1`: the GI50 in the test with DU-145 and with K562 was 1 µM throughout.

In the case of `O=C(/C(=C\c1ccc(Br)cc1)SCc1ccc(Cl)cc1)c1ccc(Br)cc1`, the concentration for 50% growth inhibition (GI50) in the test on DU-145 and with K562 was 1 µM throughout.

Turning to `Cc1ccc(S(=O)(=O)/C(=C/c2c[nH]c3ccccc23)C(=O)c2ccc(Br)cc2)cc1`, the GI50 in the test with DU-145 and with K562 was 10 µM throughout.

On to `COc1cc(OC)c(C=C(C(=O)c2ccc(Cl)cc2)S(=O)(=O)Cc2ccccc2Cl)c(OC)c1`, for which the figures for the GI50 with DU-145 and with K562 were > 100 µM and 25 µM, respectively.

With `O=C(/C(=C\c1c[nH]c2ccc(Br)cc12)SCc1ccc(F)cc1)c1ccc(Cl)cc1`, the GI50 in the test on DU-145 is 50 µM; with K562, 1 µM.

Take `COc1cc(OC)c(/C=C(/SCc2ccc(Cl)cc2)C(=O)c2ccc(Br)cc2)c(OC)c1`: the GI50 in the test with DU-145 was found to be 1 µM; in the test on K562, 10 µM.

Take `Cc1ccc(S/C(=C/c2ccc(Cl)cc2Cl)C(=O)c2ccc(Cl)cc2)cc1`: the GI50 in the test with DU-145 and with K562 was 10 µM each time.

Take `O=C(/C(=C\c1ccc(O)cc1O)S(=O)(=O)c1ccccc1Br)c1ccc(Br)cc1`: the GI50 in the test on DU-145 was > 100 µM; with K562, 50 µM.

On to `O=C(/C(=C\c1ccc(OCc2ccccc2)cc1)SCc1ccc(Cl)cc1)c1ccc(Cl)cc1`, for which the concentration for 50% growth inhibition (GI50) in the test on DU-145 amounted to 1 µM; with K562 it was 10 µM.

As for `Cc1ccc(S(=O)(=O)/C(=C/c2ccc(N(C)C)cc2)C(=O)c2ccc(Cl)cc2)cc1`, the GI50 with DU-145 and in the test with K562 was > 100 µM in each case.

`O=C(O)c1ccc(C(=O)/C(=C\c2ccccc2F)SCc2ccc(Br)cc2)cc1`: the GI50 in the test on DU-145 and in the test on K562 was 10 µM each time.

For the compound `COc1cc(/C=C(\C(=O)c2ccc(Cl)cc2)S(=O)(=O)Cc2ccccc2Cl)cc(OC)c1`, the GI50 was > 100 µM in the test on DU-145 and 50 µM in the test on K562.

For the compound `O=C(C(=Cc1ccc(Br)cc1)S(=O)(=O)Cc1ccc(I)cc1)c1ccc(Br)cc1`, the GI50 in the test on DU-145 and in the test with K562 was > 50 µM each time.

With `O=C(O)c1ccc(C(=O)/C(=C\c2ccc(Br)cc2)SCc2ccc(Br)cc2)cc1`, the GI50 with DU-145 and with K562 was 1 µM each time.

Take `O=C(/C(=C\c1c[nH]c2ccccc12)SCc1ccc(F)cc1)c1ccc(Cl)cc1`: the GI50 in the test on DU-145 and in the test with K562 was 1 µM throughout.

On to `O=C(/C(=C\c1ccc(OC(F)(F)F)cc1)S(=O)(=O)c1ccc(Br)cc1)c1ccc(Br)cc1`, for which the concentration for 50% growth inhibition (GI50) in the test on DU-145 and in the test on K562 was 25 µM each time.

With `CCOc1ccc(/C=C(\C(=O)c2ccc(Br)cc2)S(=O)(=O)c2ccc(Br)cc2)cc1OC`, the 50% growth inhibitory concentration (GI50) in the test with DU-145 and in the test on K562 was 1 µM in each case.

For the compound `Cc1ccc(CS/C(=C/c2ccc(C)s2)C(=O)c2ccc(Cl)cc2)cc1`, the GI50 in the test with DU-145 and in the test with K562 was 50 µM throughout.

On to `O=C(/C(=C\c1ccccc1O)Sc1ccccc1Br)c1ccc(Br)cc1`, for which the concentration for 50% growth inhibition (GI50) with DU-145 and in the test with K562 was 50 µM each time.

For `Cc1ccc(CS/C(=C/c2ccc(O)c(O)c2O)C(=O)c2ccc(Cl)cc2)cc1`, the GI50 with DU-145 and in the test on K562 was 50 µM throughout.

`Cc1ccsc1/C=C(/SCc1ccc(Cl)cc1)C(=O)c1ccc([N+](=O)[O-])cc1`: the GI50 with DU-145 and with K562 was > 100 µM throughout.

For the compound `Cc1ccc(S(=O)(=O)/C(=C/c2c[nH]c3ccc(Cl)cc23)C(=O)c2ccc(Br)cc2)cc1`, the GI50 in the test on DU-145 and with K562 was 10 µM throughout.

`O=C(/C(=C\c1ccc(F)c([N+](=O)[O-])c1)SCc1ccc(Br)cc1)c1ccc(C(F)(F)F)cc1` gave a GI50 with K562 of 1 µM.

In turn, `COc1cccc(OC)c1/C=C(\C(=O)c1ccc(Br)cc1)S(=O)(=O)c1ccc(Br)cc1` had a concentration for 50% growth inhibition (GI50) with DU-145 of 10 µM.

Consider `O=C(/C(=C\c1ccc(F)c([N+](=O)[O-])c1)Sc1ccc(Cl)cc1)c1ccc(Cl)cc1`, for which the GI50 in the test on K562 came out at 10 µM.

For the compound `COc1ccc(/C=C(/SCc2ccc(Cl)cc2)C(=O)c2ccc(Cl)cc2)cc1O`, the GI50 in the test on K562 worked out at 1 µM.

`O=C(/C(=C\c1ccc(F)cc1)Sc1ccc(Br)cc1)c1ccc(Br)cc1` had a concentration for 50% growth inhibition (GI50) in the test with K562 of 1 µM.

The values are drawn from ChEMBL document CHEMBL1240409, “Design, synthesis and evaluation of (E)-alpha-benzylthio chalcones as novel inhibitors of BCR-ABL kinase” (Bioorg Med Chem, 2010).
